Bioassay records deposited in PubChem BioAssay by several laboratories.
KCNQ1 inh: inhibitors of human KCNQ1 channel, primary screen, cell-based, thallium flux, high-throughput. Potassium voltage-gated channel subfamily KQT member 1 (Homo sapiens), P51787. CHO-K1 KCNQ1, FluxOR thallium flux fluorescence; stronger effect = higher value. B-score at 10 µM. 1.3% of 310,000 active;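 active = compounds whose thallium flux B-score, printed positive for inhibition, exceeds three library SD while starting fluorescence stays within three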;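 also: channel opened by potassium depolarization with thallium stimulus after 20 min compound exposure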
KCNQ1 act: potentiators or activators of KCNQ1 channel, primary screen, cell-based, thallium flux, high-throughput | Potassium voltage-gated channel subfamily KQT member 1 (Homo sapiens), P51787 | CHO-K1 KCNQ1, thallium flux FluxOR fluorescence; stronger effect = higher value | B-score at 10 µM | 0.35% of 310,000 active;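 active = fluorescence ratio B-score, a plate-corrected score, at least three library SD, with initial intensity B-score within 5 SD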
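Doses: Single concentration per compound, DMSO matched to controls | Test system: KCNQ1-transfected CHO-K1 cells | Timing: 90 min dye loading and 20 min compound exposure, both at room temperature | Measured by: Kinetic FluxOR thallium fluorescence, 10-s 1-Hz baseline, 110-s post-stimulus read | Medium: Assay buffer with matched DMSO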
KCNK9 block: KCNK9 potassium channel inhibitors, primary screen, HEK293 cells, thallium flux; Potassium channel subfamily K member 9 (Homo sapiens), Q9NPC2; FluxOR thallium flux fluorescence; stronger effect = lower value; B-score at 10 µM; 1.2% of 310,000 active;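 active = ratio B-score over 3 SD below the library mean, with starting fluorescence within 5 SD of its mean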;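 also: negative B-score means less thallium flux so channel inhibition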
Target sequence (Q9NPC2 whole entry, looked up): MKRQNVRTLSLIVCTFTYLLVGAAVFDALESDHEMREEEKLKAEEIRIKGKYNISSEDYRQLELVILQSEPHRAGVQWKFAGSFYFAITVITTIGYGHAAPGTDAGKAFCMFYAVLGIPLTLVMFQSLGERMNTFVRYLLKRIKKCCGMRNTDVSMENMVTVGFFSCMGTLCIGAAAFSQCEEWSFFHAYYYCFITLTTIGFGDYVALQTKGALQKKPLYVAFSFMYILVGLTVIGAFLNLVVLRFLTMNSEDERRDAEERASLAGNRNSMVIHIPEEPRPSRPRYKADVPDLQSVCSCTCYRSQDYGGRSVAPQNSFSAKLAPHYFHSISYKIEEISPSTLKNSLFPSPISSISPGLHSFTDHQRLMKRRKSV
hERG protect: hERG rescue from dofetilide block, primary screen, cell-based, CHO-hERG, FluxOR thallium flux, dofetilide IC70 | Voltage-gated inwardly rectifying potassium channel KCNH2 (Homo sapiens), Q12809 | dofetilide IC70 present | activation (rescue from dofetilide block), less the hit threshold, % at 10 µM | 0.51% of 310,000 active;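 active = activation above the mean of controls blocked by dofetilide plus 5 SD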;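 also: thallium influx through hERG after potassium depolarization seen as dye fluorescence rise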
KCC2 mod: KCC2 cotransporter modulators, thallium flux, primary screen, cell-based, HEK293 KCC2, FluoZin-2 fluorescence, MLSMR | Solute carrier family 12 member 5 (Homo sapiens), Q9H2X9 | 2.2% of 190,000 active | KCC2 cells, thallium flux FluoZin-2 fluorescence | B-score of Tl+ flux slope (higher = more flux/activation; lower = inhibition) at 10 µM;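 active = thallium flux slope and its plate-corrected score both differing from the plate sample mean at a set confidence after two filtering rounds, in either direction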;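 also: slope of fluorescence scaled to starting intensity during 10 to 20 s after thallium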
KCNK3 block: human KCNK3 channel inhibitors, primary screen, CHO cells, FluxOR thallium flux, B-score | 0.84% of 340,000 active | FluxOR fluorescence; stronger effect = lower value | Potassium channel subfamily K member 3 (Homo sapiens), O14649 | B-score at 10 µM;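 active = B-score under library mean minus 4 SD, starting fluorescence ratio at most library mean plus 5 SD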;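 also: more negative B-score means stronger inhibition of thallium flux through KCNK3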
An asterisk follows results filed as active; i = inactive; nt = no result shown. Rows were chosen to be rich in hits. Some 4.1% of all compounds tested hit in one or more screens of this group.

SMILES | KCNQ1 inh | KCNQ1 act | KCNK9 block | hERG protect | KCC2 mod | KCNK3 block
Cc1ccc(N2C(=O)c3cccc4c([N+](=O)[O-])ccc(c34)C2=O)c2cccnc12 | i | i | i | -7.0 | 0 | i
S=c1[nH]c(-c2ccccc2)cs1 | i | 44* | i | 60.6* | 49.9* | i
COc1ccccc1-c1nc2cc3ccccc3cc2nc1-c1ccccc1 | 9* | i | i | -6.5 | 0.0852 | i
O=[N+]([O-])c1ccc(N2N=C(c3ccco3)CC2c2ccccc2)cc1 (centres undefined) | 11* | i | i | -6.5 | 0.139 | i
O=C(CN1C(=O)S/C(=C\c2ccccc2)C1=O)Nc1cc([N+](=O)[O-])ccc1O | 8* | i | i | -7.0 | nt | i
Cc1cc(=O)oc2c(C)c(OCC(=O)N3CCN(c4ccc(F)cc4)CC3)ccc12 | i | i | i | -7.5 | nt | i
CCC1(O)CCCC2C3CCC4CC(=O)CCC4(C)C3C(=O)CC21C (centres undefined) | nt | nt | nt | nt | nt | i
CCc1ccccc1Nc1cc(C(=O)NCc2ccccn2)c2ccccc2n1 | i | i | -8.02* | -9.4 | -0.388 | i
CCCCn1c(NC(=O)c2ccc(Br)o2)c(S(=O)(=O)c2ccccc2)c2nc3ccccc3nc21 | 12* | i | i | -17.1 | -1.77 | i
O=C1C2C3C=CC(O3)C2C(=O)N1N=Cc1ccc2c(c1)OCO2 (centres undefined) | nt | nt | nt | nt | nt | i
O=C(c1ccc(-c2ccc(Cl)cc2)o1)N1CCN(c2ccc([N+](=O)[O-])cc2Cl)CC1 | 7* | i | i | -13.7 | nt | i
O=C(CS(=O)(=O)c1cn(CC(=O)N2CCOCC2)c2ccccc12)Nc1ccccc1F | i | i | i | -6.3 | nt | i
CCOC(=O)c1nc(Nc2ccccc2)c2ccccc2n1 | i | i | i | -9.3 | 0.723 | i
C[C@H]1NC(=O)[C@@]2(C)[C@H](c3ccccc3)[C@H]3COc4ccccc4[C@@H]3N2C1=O | nt | nt | nt | nt | nt | i
Cc1nn(S(=O)(=O)c2ccc(Cl)cc2)c(C)c1Sc1ccc([N+](=O)[O-])cc1 | i | i | i | -22.8 | -0.471 | i
COc1ccc(C(=S)N2CCN(c3ccccc3C)CC2)cc1OC | nt | nt | nt | nt | nt | i
COc1cccc(NC(=O)CCN2CCOCC2)c1 | i | i | i | -1.6 | nt | i
Cc1ccc(S(=O)(=O)NCC(=O)OCc2csc(-c3ccccc3)n2)cc1 | i | i | i | -16.8 | -2 | i
N#Cc1cccc(NC(=O)c2nc(-c3ccccc3)n(-c3ccccc3)n2)c1 | i | i | i | 7.1* | nt | i
CCCCn1c(NS(=O)(=O)c2ccccc2)c(S(=O)(=O)c2ccc(C)cc2)c2nc3ccccc3nc21 | i | i | i | -0.8 | -7.11* | i
COc1ccccc1NC(=O)COC(=O)c1[nH]c(=O)[nH]c(=O)c1N | nt | nt | nt | nt | nt | i
O=c1[nH]c(C2CCCN(S(=O)(=O)c3ccccc3)C2)nc2c1nnn2Cc1ccc(OC(F)(F)F)cc1 (centres undefined) | i | i | i | -5.3 | nt | i
COc1ccc(NC(=O)c2cc(-c3cccnc3)nc3ccc(C)cc23)cc1OC | nt | nt | nt | nt | -0.084 | i
O=C(Nc1cccc(-c2nnc(-c3ccco3)o2)c1)c1ccccc1 | i | i | -6.87* | -14.6 | -1.14 | i
CC1=CC(=C(C#N)c2nc3ccccc3s2)C=C(C)N1Cc1ccco1 | i | i | i | -7.3 | nt | -13.2*
SMILES | KCNQ1 inh | KCNQ1 act | KCNK9 block | hERG protect | KCC2 mod | KCNK3 block
O=C(COC(=O)COc1ccccc1Cl)Nc1ccccc1OC(F)F | i | i | i | 4.9* | -0.738 | i
COc1ccc(N2CCN(CC(=O)Nc3c(C)cc(C)cc3C)CC2)cc1 | i | i | i | -5.0 | nt | i
CCOC(=O)C1CCN(C(=O)CNC(=O)c2nn(-c3ccc(OC)cc3)c(=O)c3ccccc23)CC1 | i | i | i | -6.0 | nt | i
COC(=O)c1c(NC(=O)C(C)(C)C)csc1C | i | i | i | 8.2* | 0.471 | i
CCC1([N+](=O)[O-])COC(c2ccc(OC)cc2)OC1 (centres undefined) | nt | nt | nt | nt | nt | i
CCCCNC(=O)CSc1nc2ccc(C)cc2[nH]1 | i | i | i | -8.6 | -0.599 | i
COc1ccc(O)c(C(=O)CC(=O)c2ccccc2)c1 | i | i | i | -0.2 | 21.6* | nt
CC[C@]12c3[nH]c4ccccc4c3CCN1C(=O)C(CC(=O)NCCCn1ccnc1)C[C@@H]2C(=O)N1CCN(C(=O)c2ccco2)CC1 (some centres undefined) | nt | nt | nt | nt | nt | i
COc1ccccc1CNC(=O)OCc1nccnc1C(=O)Nc1ccc(Br)cn1 | i | i | i | -4.6 | nt | i
COCCn1c(=S)[nH]c2sc3c(c2c1=O)CCCC3 | i | 30* | i | 16.7* | nt | i
CC(=O)c1ccc(S(=O)(=O)N2CCN(c3nc(-c4cccnc4)nc4ccccc34)CC2)cc1 | nt | nt | nt | nt | nt | i
C[C@H](CO)N1C[C@H](C)[C@@H](CN(C)S(C)(=O)=O)Oc2ccc(NC(=O)C3CC3)cc2C1=O | nt | nt | nt | nt | nt | i
CCOc1ccccc1N1CCN(C(=S)NC(=O)C23CC4CC(CC(C4)C2)C3)CC1 | i | i | i | -6.2 | 4.75* | i
O=S(=O)(/C=C/c1ccccc1)N1CCOCC1 | i | i | i | -3.8 | nt | i
N#C/C(=C(/O)COC(=O)c1ccc(C#N)cc1)c1nc2ccccc2s1 | 6* | i | i | -1.4 | -2.68 | i
O=C(NCCCl)Nc1ccccc1OCCOc1ccccc1NC(=O)NCCCl | i | i | -6.96* | -8.7 | nt | i
CCCCCCCCCS(=O)(=O)N/N=C/c1cccc([N+](=O)[O-])c1 | 8* | i | i | -9.7 | nt | i
Cn1c(=O)[nH]c(=O)c2c1nc(N1CCCCC1)n2CC(O)COc1ccc([N+](=O)[O-])cc1 (centres undefined) | i | i | i | -5.9 | nt | i
O=C(CNc1cccc(C(F)(F)F)c1)Nc1cccc(S(=O)(=O)N2CCCC2)c1 | nt | nt | nt | nt | nt | -9.31*
C=CCn1c(=S)[nH]c2scc(-c3ccc(C)o3)c2c1=O | i | 99* | i | 63.7* | 61* | i
